Tests used:
[1] = target: T1, FLAT-expressing Hek293 cells (Rattus norvegicus, UniProt P97612, DEL9-76); assay: [3H]-anandamide accumulation in FLAT-expressing Hek293 cells; format: cell-based
T1 sequence (P97612 with tags, fused parts or gaps DEL9-76): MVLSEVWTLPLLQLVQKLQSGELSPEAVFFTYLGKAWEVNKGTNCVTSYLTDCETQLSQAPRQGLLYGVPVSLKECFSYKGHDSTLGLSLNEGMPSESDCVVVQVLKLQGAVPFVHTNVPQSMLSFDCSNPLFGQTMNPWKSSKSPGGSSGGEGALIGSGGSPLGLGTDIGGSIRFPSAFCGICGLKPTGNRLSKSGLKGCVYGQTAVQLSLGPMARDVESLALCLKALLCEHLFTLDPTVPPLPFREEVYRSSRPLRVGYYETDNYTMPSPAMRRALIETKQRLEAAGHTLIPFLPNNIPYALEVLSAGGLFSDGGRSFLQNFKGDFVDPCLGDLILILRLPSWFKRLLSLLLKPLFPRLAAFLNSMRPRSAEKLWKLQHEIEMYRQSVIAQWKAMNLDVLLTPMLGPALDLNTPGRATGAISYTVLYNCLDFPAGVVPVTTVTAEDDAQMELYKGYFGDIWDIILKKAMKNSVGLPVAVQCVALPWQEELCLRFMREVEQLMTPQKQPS

[2] = test system: formalin-induced nocifensive behavior; assay: Formalin-induced pain behavior in mice; format: in vivo, mouse; conditions: formalin test, antagonist 1 mg-kg^-1, i.p.
How it was run: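 Mice get intraplantar 5% formalin (20 μL). Nocifensive behaviour is scored in phase I (0–5 min) and phase II (5–45 min). Test compound is given i.p. at 0.01–1 mg-kg−1. In the antagonism arm, CB1, CB2 and TRPV-1 antagonists are each given at 1 mg-kg−1 i.p. Six mice per group; mean±SEM; two-way ANOVA with Bonferroni versus vehicle-injected controls.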

SMILES | effect on [3H]-anandamide accumulation ([1]; FLAT-expressing Hek293 cells) | effect of antagonist on antinociceptive actions of systemic ARN272 [2] | other results
CCCCC/C=C\C/C=C\C/C=C\C/C=C\CCCC(=O)NCCO [anandamide, N-arachidonoylethanolamine] | – | – | effect on [3H]-anandamide accumulation ([1]; non-radioactive anandamide 100 μM): prevented
CCCCCCCC/C=C\CCCCCCCC(=O)N[C@H](CO)Cc1ccc(O)cc1 [OMDM-1] | prevented | – | –
CCCCC/C=C\C/C=C\C/C=C\C/C=C\CCCC(=O)NCc1ccoc1 [UCM707] | prevented | – | –
CC(C)(C)c1ccc(/C=C/C(=O)Nc2ccc3c(c2)OCCO3)cc1 [AMG9810] | – | ineffective | –
COc1ccc(C(=O)c2c(C)n(CCN3CCOCC3)c3cc(I)ccc23)cc1 [AM630] | – | ineffective | –
Cc1c(C(=O)NN2CCCCC2)nn(-c2ccc(Cl)cc2Cl)c1-c1ccc(I)cc1 [AM251] | – | suppressed | –
CCCCCC=CCC=CCC=CCC=CCCCC(=O)Nc1ccc(O)cc1 [AM404, N-(4-hydroxyphenyl)-eicosa-5,8,11,14-tetraenamide] | – | – | IC50 [1]: 4 µM
CCCCC/C=C\C/C=C\C/C=C\C/C=C\CCCC(=O)Nc1ccc(O)cc1C [VDM11] | prevented | – | –
